Source: ChEMBL document CHEMBL3758134, “Avertoxins A-D, Prenyl Asteltoxin Derivatives from Aspergillus versicolor Y10, an Endophytic Fungus of Huperzia serrata” (J Nat Prod, 2015)

Columns and labels:
MDA-MB-231 = assay: Antiproliferative activity against human MDA-MB-231 cells assessed as cell viability after 72 hrs by SRB assay; format: functional, cell-based; conditions: MDA-MB-231, 72 h
In short: (§1)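 Cells grown in DMEM with 10% FBS and exposed to compound for 72 h. Viability read by sulforhodamine B (SRB) staining.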

[1] = Antiproliferative activity against human HCT116 cells assessed as cell viability after 72 hrs by SRB assay; format: functional, cell-based; conditions: HCT-116, 72 h; in short: as §1
HeLa = assay: Antiproliferative activity against human HeLa cells assessed as cell viability after 72 hrs by SRB assay; format: functional, cell-based; in short: as §1
Acetylcholinesterase = Acetylcholinesterase (Homo sapiens, UniProt P22303); assay: Inhibition of human acetylcholinesterase after 30 mins by microplate reader-based Ellman's method
Acetylcholinesterase, sequence (P22303 whole entry): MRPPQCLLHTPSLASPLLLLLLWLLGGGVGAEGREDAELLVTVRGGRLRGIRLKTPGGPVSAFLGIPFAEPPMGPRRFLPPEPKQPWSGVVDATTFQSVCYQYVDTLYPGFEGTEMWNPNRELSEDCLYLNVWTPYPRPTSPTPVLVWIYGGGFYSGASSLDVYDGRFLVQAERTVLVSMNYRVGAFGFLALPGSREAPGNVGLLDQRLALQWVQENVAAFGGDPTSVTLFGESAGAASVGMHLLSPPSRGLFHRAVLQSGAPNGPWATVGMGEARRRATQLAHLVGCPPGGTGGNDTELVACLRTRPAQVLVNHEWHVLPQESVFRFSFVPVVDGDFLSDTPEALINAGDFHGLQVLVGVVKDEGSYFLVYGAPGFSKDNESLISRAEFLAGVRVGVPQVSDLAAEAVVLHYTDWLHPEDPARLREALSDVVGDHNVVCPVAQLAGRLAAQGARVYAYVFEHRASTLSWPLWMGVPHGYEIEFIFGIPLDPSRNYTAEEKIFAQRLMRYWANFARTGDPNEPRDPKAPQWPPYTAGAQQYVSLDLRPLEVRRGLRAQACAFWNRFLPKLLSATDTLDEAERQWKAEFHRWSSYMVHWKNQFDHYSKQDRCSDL

In the case of `COc1cc([C@@H]2c3cc4c(cc3[C@@H](O[C@@H]3O[C@@H]5CO[C@@H](C)O[C@H]5[C@H](O)[C@H]3O)[C@H]3COC(=O)[C@H]23)OCO4)cc(OC)c1O` [ETOPOSIDE], the IC50 (MDA-MB-231) is reported as 4.2 µM, the IC50 [1] is reported as 26.1 µM and the IC50 (HeLa) is reported as 3.2 µM.

With `CC[C@H]1O[C@@H]2O[C@H](/C=C/C=C/C=C/c3oc(=O)cc(OC)c3C)[C@H](O)[C@]2(C)[C@@]1(C)O` the IC50 (MDA-MB-231) was > 50 µM, the IC50 [1] was > 50 µM and the IC50 (HeLa) was > 50 µM.

`CC[C@H]1O[C@@H]2O[C@H](/C=C/C=C/C=C/c3oc(=O)cc(OCC=C(C)C)c3C)[C@H](O)[C@]2(C)[C@@]1(C)O` gave an IC50 (MDA-MB-231) of 37 µM, an IC50 [1] of 44 µM and an IC50 (HeLa) of 48 µM.

In the case of `CC[C@H]1O[C@@H]2O[C@H](/C=C/C=C/C=C/c3oc(=O)c4c(c3C)O[C@H](C)C4(C)C)[C@H](O)[C@]2(C)[C@@]1(C)O`, the IC50 (MDA-MB-231) is reported as > 50 µM, the IC50 [1] is reported as 50 µM and the IC50 (HeLa) is reported as 48 µM.

`CC[C@H]1O[C@@H]2O[C@H](/C=C/C=C/C=C/c3oc(=O)cc(OC/C=C(\C)C(=O)OC)c3C)[C@H](O)[C@]2(C)[C@@]1(C)O` showed an IC50 (Acetylcholinesterase) of 14.9 µM, an IC50 (MDA-MB-231) of 35 µM and an IC50 [1] of 9 µM. The IC50 (HeLa) was > 50 µM.

`COC(=O)/C(C)=C/COc1cc(=O)oc(/C=C/C=C/C=C/[C@H]2O[C@H]3O[C@H](C)[C@](C)(O)[C@@]3(C)[C@H]2O)c1C` gave an IC50 (MDA-MB-231) of 28 µM, an IC50 [1] of 21 µM and an IC50 (HeLa) of 11 µM.
